“Also recorded” adds a separate entry of the source.
Assays:
patients with NDMM [1] = experiment: Phase 1 dose escalation; assay type: in vivo, human; details: twice-weekly ixazomib 3·0 or 3·7 mg plus Rd
In short: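 Phase 1 tested two fixed ixazomib doses (3·0 and 3·7 mg) with a standard 3 + 3 scheme, scoring DLTs during cycle 1. MTD was the highest dose with ≤1 of 6 evaluable patients having a DLT. RP2D selection also used response rates and toxicity over later cycles.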

patients with NDMM [2] = experiment: Adverse events graded by NCI CTCAE v4·03; assay type: in vivo, human
In short: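 AEs were recorded throughout treatment and for 30 days after the last dose, and graded by NCI CTCAE v4·03 in all patients given ≥1 dose of any study drug. Maintenance patients had responding or stable disease after 16 cycles of ixazomib-Rd induction. They then took single-agent oral ixazomib on days 1, 4, 8 and 11 of 21-day cycles, at the last-tolerated induction dose, until progression or unacceptable toxicity.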

[3] = Ixazomib plasma pharmacokinetics, non-compartmental analysis; assay type: in vivo, human; details: for AUC(0-t): 3 mg, AUC0–72, geometric mean (%CV), RP2D 3·0 mg
In short: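 Phase 1 patients took fixed oral ixazomib 3·0 or 3·7 mg on an empty stomach (≥1 h before or ≥2 h after a meal), on days 1, 4, 8 and 11 of a 21-day cycle. Co-dosing was lenalidomide 25 mg on days 1–14 plus dexamethasone 20 mg. Serial plasma samples were taken, and non-compartmental parameters were calculated on cycle 1 days 1 and 11. Values are reported as geometric mean (%CV).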

[4] = ref Gupta et al, 2015b; cited from earlier work
[5] = during single-agent ixazomib maintenance
[6] = patients who received single-agent ixazomib maintenance
[7] = received maintenance, n = 18, new-onset AEs during cycle ≥17

Question: For `CC(C)C[C@H](NC(=O)CNC(=O)c1cc(Cl)ccc1Cl)B(O)O` [ixazomib], which “Dose-limiting toxicities in cycle 1” value (patients with NDMM [1]) is on record?
Answer: No dose‐limiting toxicities; also recorded: no DLTs

Question: And the “New-onset drug-related grade 3 PN NEC” value (patients with NDMM [2]; during maintenance)?
Answer: 6%

Question: And the “New-onset drug-related grade 3 hyperglycaemia” value (patients with NDMM [2]; during maintenance)?
Answer: 0%

Question: And the “New-onset drug-related grade 3 rashes, eruptions and exanthems NEC” value (patients with NDMM [2]; during maintenance)?
Answer: 6%

Question: And the “New-onset drug-related PN NEC” value (patients with NDMM [2]; [5])?
Answer: 28%

Question: What about the New-onset drug-related fatigue (patients with NDMM [2]; [5]) of the same molecule?
Answer: 11%

Question: What about the “New-onset drug-related rashes, eruptions and exanthems NEC” value (patients with NDMM [2]; [5]) of the same molecule?
Answer: 17%

Question: What about the “New-onset AEs resulting in dose reductions” value (patients with NDMM [2]; patients who received ixazomib maintenance) of the same molecule?
Answer: 33%

Question: What about the “New-onset drug-related AEs during maintenance” value (patients with NDMM [2]; [6]) of the same molecule?
Answer: 89%

Question: What about the “New-onset drug-related grade 3 AEs during maintenance” value (patients with NDMM [2]; [6]) of the same molecule?
Answer: 28%

Question: What about the On-study deaths (patients with NDMM [2]; received maintenance, n = 18, cycle ≥17) of the same molecule?
Answer: 0 n (%)

Question: What about the “AE resulting in any study drug dose reduction” value (patients with NDMM [2]; [7]) of the same molecule?
Answer: 6 (33) n (%)

Question: What about the “AE resulting in discontinuation” value (patients with NDMM [2]; [7]) of the same molecule?
Answer: 3 (17) n (%)

Question: What about the “Any AE” value (patients with NDMM [2]; [7]) of the same molecule?
Answer: 16 (89) n (%)

Question: What about the “Any SAE” value (patients with NDMM [2]; [7]) of the same molecule?
Answer: 2 (11) n (%)

Question: What about the “Any drug-related AE” value (patients with NDMM [2]; [7]) of the same molecule?
Answer: 16 (89) n (%)

Question: And the “Any drug-related SAE” value (patients with NDMM [2]; [7])?
Answer: 2 (11) n (%)

Question: What about the “Any drug-related grade ≥3 AE” value (patients with NDMM [2]; [7]) of the same molecule?
Answer: 5 (28) n (%)

Question: And the “Any grade ≥3 AE” value (patients with NDMM [2]; [7])?
Answer: 8 (44) n (%)

Question: And the “Drug-related ALT increased, All-grade” value (patients with NDMM [2]; [7])?
Answer: 1 (6) n (%)

Question: What about the “Drug-related ALT increased, Grade 3” value (patients with NDMM [2]; [7]) of the same molecule?
Answer: 0 n (%)

Question: What about the “Drug-related Anxiety, All-grade” value (patients with NDMM [2]; [7]) of the same molecule?
Answer: 0 n (%)

Question: What about the “Drug-related Anxiety, Grade 3” value (patients with NDMM [2]; [7]) of the same molecule?
Answer: 0 n (%)

Question: What about the “Drug-related Constipation, All-grade” value (patients with NDMM [2]; [7]) of the same molecule?
Answer: 0 n (%)

Question: What about the “Drug-related Constipation, Grade 3” value (patients with NDMM [2]; [7]) of the same molecule?
Answer: 0 n (%)

Question: What about the “Drug-related Diarrhoea, All-grade” value (patients with NDMM [2]; [7]) of the same molecule?
Answer: 5 (28) n (%)

Question: What about the “Drug-related Diarrhoea, Grade 3” value (patients with NDMM [2]; [7]) of the same molecule?
Answer: 1 (6) n (%)

Question: What about the “Drug-related Dizziness, All-grade” value (patients with NDMM [2]; [7]) of the same molecule?
Answer: 1 (6) n (%)

Question: What about the “Drug-related Dizziness, Grade 3” value (patients with NDMM [2]; [7]) of the same molecule?
Answer: 0 n (%)

Question: And the “Drug-related Dysgeusia, All-grade” value (patients with NDMM [2]; [7])?
Answer: 0 n (%)

Question: And the “Drug-related Dysgeusia, Grade 3” value (patients with NDMM [2]; [7])?
Answer: 0 n (%)

Question: What about the “Drug-related Fatigue, All-grade” value (patients with NDMM [2]; [7]) of the same molecule?
Answer: 2 (11) n (%)

Question: What about the “Drug-related Fatigue, Grade 3” value (patients with NDMM [2]; [7]) of the same molecule?
Answer: 0 n (%)

Question: What about the “Drug-related Hyperglycaemia, All-grade” value (patients with NDMM [2]; [7]) of the same molecule?
Answer: 2 (11) n (%)

Question: And the “Drug-related Hyperglycaemia, Grade 3” value (patients with NDMM [2]; [7])?
Answer: 0 n (%)

Question: What about the “Drug-related Hyponatraemia, All-grade” value (patients with NDMM [2]; [7]) of the same molecule?
Answer: 0 n (%)

Question: What about the “Drug-related Hyponatraemia, Grade 3” value (patients with NDMM [2]; [7]) of the same molecule?
Answer: 0 n (%)

Question: And the “Drug-related Insomnia, All-grade” value (patients with NDMM [2]; [7])?
Answer: 0 n (%)

Question: And the “Drug-related Insomnia, Grade 3” value (patients with NDMM [2]; [7])?
Answer: 0 n (%)

Question: And the “Drug-related Muscle spasms, All-grade” value (patients with NDMM [2]; [7])?
Answer: 0 n (%)

Question: And the “Drug-related Muscle spasms, Grade 3” value (patients with NDMM [2]; [7])?
Answer: 0 n (%)

Question: And the “Drug-related Muscular weakness, All-grade” value (patients with NDMM [2]; [7])?
Answer: 2 (11) n (%)

Question: And the “Drug-related Muscular weakness, Grade 3” value (patients with NDMM [2]; [7])?
Answer: 1 (6) n (%)

Question: And the “Drug-related Nausea, All-grade” value (patients with NDMM [2]; [7])?
Answer: 6 (33) n (%)

Question: What about the “Drug-related Nausea, Grade 3” value (patients with NDMM [2]; [7]) of the same molecule?
Answer: 1 (6) n (%)

Question: What about the “Drug-related Neutropenia, All-grade” value (patients with NDMM [2]; [7]) of the same molecule?
Answer: 0 n (%)

Question: And the “Drug-related Neutropenia, Grade 3” value (patients with NDMM [2]; [7])?
Answer: 0 n (%)

Question: What about the “Drug-related Neutrophil count decreased, All-grade” value (patients with NDMM [2]; [7]) of the same molecule?
Answer: 1 (6) n (%)

Question: What about the “Drug-related Neutrophil count decreased, Grade 3” value (patients with NDMM [2]; [7]) of the same molecule?
Answer: 1 (6) n (%)

Question: And the “Drug-related PN NEC, All-grade” value (patients with NDMM [2]; [7])?
Answer: 5 (28) n (%)

Question: And the “Drug-related PN NEC, Grade 3” value (patients with NDMM [2]; [7])?
Answer: 1 (6) n (%)

Question: What about the “Drug-related Peripheral oedema, All-grade” value (patients with NDMM [2]; [7]) of the same molecule?
Answer: 2 (11) n (%)

Question: What about the “Drug-related Peripheral oedema, Grade 3” value (patients with NDMM [2]; [7]) of the same molecule?
Answer: 0 n (%)

Question: What about the “Drug-related Pneumonia, All-grade” value (patients with NDMM [2]; [7]) of the same molecule?
Answer: 0 n (%)

Question: And the “Drug-related Pneumonia, Grade 3” value (patients with NDMM [2]; [7])?
Answer: 0 n (%)

Question: And the “Drug-related Rashes, eruptions and exanthems NEC, All-grade” value (patients with NDMM [2]; [7])?
Answer: 3 (17) n (%)

Question: And the “Drug-related Rashes, eruptions and exanthems NEC, Grade 3” value (patients with NDMM [2]; [7])?
Answer: 1 (6) n (%)

Question: What about the “Drug-related Thrombocytopenia, All-grade” value (patients with NDMM [2]; [7]) of the same molecule?
Answer: 0 n (%)

Question: And the “Drug-related Thrombocytopenia, Grade 3” value (patients with NDMM [2]; [7])?
Answer: 0 n (%)

Question: And the “Drug-related Vomiting, All-grade” value (patients with NDMM [2]; [7])?
Answer: 3 (17) n (%)

Question: And the “Drug-related Vomiting, Grade 3” value (patients with NDMM [2]; [7])?
Answer: 1 (6) n (%)

Question: And the Tmax ([3]; human, plasma, oral)?
Answer: 1 h

Question: What about the AUC(0-t) ([3]; human, plasma, oral, day 1) of the same molecule?
Answer: 315 ng·h/mL

Question: What about the AUC(0-t) ([3]; human, plasma, oral, day 11) of the same molecule?
Answer: 1110 ng·h/mL

Question: And the “Pharmacokinetic interaction of ixazomib with Rd” value ([3]; pharmacokinetic data similar to other studies)?
Answer: no pharmacokinetic interaction

Question: And the “Effects on QTc or heart rate” value [4]?
Answer: no clinically meaningful effects

Source: article PMC6055619 (British Journal of Haematology, 2018)
